Data taken from ChEMBL document CHEMBL1138651, “Synthesis of small molecule CDC25 phosphatases inhibitors” (Bioorg Med Chem Lett, 2004).

Molecular target: T1, M-phase inducer phosphatase 3 (Homo sapiens, UniProt P30307)
T1 sequence (P30307 whole entry): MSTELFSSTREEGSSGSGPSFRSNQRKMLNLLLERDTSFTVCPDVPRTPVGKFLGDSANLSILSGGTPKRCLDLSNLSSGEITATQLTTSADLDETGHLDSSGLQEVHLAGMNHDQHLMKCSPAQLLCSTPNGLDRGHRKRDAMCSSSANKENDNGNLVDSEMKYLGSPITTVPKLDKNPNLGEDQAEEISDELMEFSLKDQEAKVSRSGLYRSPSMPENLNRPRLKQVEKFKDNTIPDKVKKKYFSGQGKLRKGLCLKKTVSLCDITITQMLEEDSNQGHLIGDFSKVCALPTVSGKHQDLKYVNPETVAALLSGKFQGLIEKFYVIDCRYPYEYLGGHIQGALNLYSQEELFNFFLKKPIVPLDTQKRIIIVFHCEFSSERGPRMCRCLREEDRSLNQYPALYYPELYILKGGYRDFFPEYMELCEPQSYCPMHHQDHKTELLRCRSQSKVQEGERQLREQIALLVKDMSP
Assay: Inhibitory concentration for human cell division cycle 25 degree C phosphatase; […]

Row | Structure (SMILES) | IC50
1 | CN(CCc1ccc([N+](=O)[O-])cc1)Cc1ccc(N(C)C)cc1 | > 80 µM
2 | COc1cccc(CN(C)CCc2ccc([N+](=O)[O-])cc2)c1OC | > 80 µM
3 | CN(CCc1ccc([N+](=O)[O-])cc1)Cc1ccccc1O | > 80 µM
4 | COc1cccc(CN(C)CCc2ccc([N+](=O)[O-])cc2)c1O | > 80 µM
5 | CN(CCc1ccc([N+](=O)[O-])cc1)Cc1ccccc1 | > 80 µM
6 | CN(CCc1ccc([N+](=O)[O-])cc1)Cc1cccc(N(C)C)c1 | > 80 µM
7 | COc1cc(N(C)C)ccc1CN(C)CCc1ccc([N+](=O)[O-])cc1 | > 80 µM
8 | COc1cccc(CN(C)CCc2ccc([N+](=O)[O-])cc2)c1 | > 80 µM
9 | COc1ccc(OC)c(CN(C)CCc2ccc([N+](=O)[O-])cc2)c1 | > 80 µM
10 | CN(CCc1ccc([N+](=O)[O-])cc1)Cc1cc([N+](=O)[O-])ccc1O | > 80 µM

Molecular target: T1, M-phase inducer phosphatase 3
Assay: Inhibitory concentration for human cell division cycle 25 degree C phosphatase
How it was run: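 Recombinant human CDC25C expressed as an MBP fusion, assayed with 3-O-methylfluorescein phosphate (OMFP) as substrate. Dose-response used to derive IC50, with menadione as positive control. Values are the mean ± SEM of at least two independent experiments. Compounds with IC50 > 80 µM were scored not active.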

Row | IC50 | Structure (SMILES)
11 | 4 µM | COc1cc(N(C)C)cc(CNCCc2ccc([N+](=O)[O-])cc2)c1O
12 | 20.7 µM | COc1cc(CN(C)CCc2ccc([N+](=O)[O-])cc2)cc(N(C)C)c1O
13 | 18.8 µM | CC1=CC(=O)c2ccccc2C1=O [MENADIONE]

Row | Structure (SMILES) | IC50
14 | CN(C)c1ccc(O)c(CNCCc2ccc([N+](=O)[O-])cc2)c1 | 3.9 µM
15 | CN(CCc1ccc([N+](=O)[O-])cc1)Cc1cc(N(C)C)ccc1O | 5.6 µM
